“Also recorded” adds a separate entry of the source.
Legend:
[1] = Lower critical solution temperature; format: physicochemical
[2] = Solubility of the isolated solid; format: physicochemical; details: light yellow solid
In vitro release of = format: physicochemical; details: for accumulated amount of released (dach)Pt(II): pH 7.4, 37°C
Method in brief: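 Conjugate solution (2 mg/mL) was dialysed in cellulose tubing (MWCO 2,000 Da) against phosphate buffer at pH 5.4 or 7.4, at 37°C with stirring at 100 rpm under sink conditions. Dialysate was sampled at set times over 10 days. Released Pt was measured by ICP-MS and expressed as cumulative % of total loaded (dach)Pt.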

[3] = tested on: gastric tumor cell line (MKN-28); assay: Nude mouse xenograft trial; format: in vivo, BALB/C nude mice
Method in brief: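 MKN-28 xenografts were grown in BALB/C nude mice (5 weeks, 15–20 g). Test and reference drugs were dosed to equal (dach)Pt content, at 8 mg (dach)Pt/kg, and reference drug was also given at 16 mg (dach)Pt/kg. Tumour growth and body weight were monitored.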

[4] = Bioimaging of Pt in mouse kidney by laser ablation ICP-MS; format: in vivo; details: listed as PP
Method in brief: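 Mouse kidneys were dissected at 2, 12 and 24 h after IV injection, following the biodistribution procedure. Reference drug was dosed to match on (dach)Pt content. Kidneys were cryostat-sectioned at 100 μm and dried at room temperature. Pt was mapped by femtosecond laser ablation ICP-MS.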

male ICR mice = assay: Acute toxicity study; format: in vivo
[5] = Particle size distribution by dynamic light scattering; format: physicochemical; details: hydrodynamic size
[6] = Pharmacokinetic study after single IV injection; format: in vivo, male Sprague–Dawley rats
[7] = tested on: non-small-cell lung carcinoma A549 cells; assay: Biodistribution of Cy5.5-labeled PP by ex vivo imaging in tumor-bearing mice; parameters: species or system BALB/C nude mice; details: Cy5.5-labeled PP 60 mg/kg IV
Method in brief: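 BALB/C nude mice (5 weeks, 15–20 g) were acclimatised for 4 days. A549 cells (1×10^7 in serum-free RPMI 1640) were injected s.c. into the right flank. After 2 weeks, with tumours at 250–300 mm3, mice received the Cy5.5-labelled conjugate (60 mg/kg in saline) IV via the tail vein. Mice were killed at 12, 24, 48 and 72 h, with blood taken by cardiac puncture. Tumour, muscle, liver, kidney, spleen, lung and blood were imaged by CCD camera through a 680–720 nm Cy5.5 emission filter.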

[8] = Clearance study of Cy5.5-labeled PP from major organs by ex vivo imaging; format: in vivo, BALB/C nude mice; details: Cy5.5-labeled PP 300 mg/kg IV, mice without tumor, postinjection
Method in brief: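 Tumour-free BALB/C nude mice (n=30; 5 weeks, 15–20 g; acclimatised 4 days) received the Cy5.5-labelled conjugate at 300 mg/kg IV via the tail vein. Mice were killed at short intervals during week 1, then weekly. Dissected organs were imaged by CCD camera through a 680–720 nm Cy5.5 filter until each organ's intensity fell below that of a blank organ.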

[9] = Critical aggregation concentration by fluorescence pyrene method; format: physicochemical; details: in saline

Compound: [NP(MPEG550)(AE)(AA)Pt(dach)]n [Polyplatin]
- Lower critical solution temperature (LCST) ([1]; 5% solution): higher than 100 °C
- Lower critical solution temperature (LCST) ([1]; given with the synthesis): > 100 °C
- solubility [2]: soluble in water and polar organic solvents
- accumulated amount of platinum released (In vitro release of; pH 5.4, 37°C, 10 days): 98%
- accumulated amount of released (dach)Pt(II) (In vitro release of; 24 hours): 18%
- accumulated amount of released (dach)Pt(II) (In vitro release of; 10 days): 72%
- antitumor activity ([3]; 8 mg (dach)Pt/kg IV on days 1, 5, 9, MKN-28 xenograft): comparable to OX
- death of test mice ([3]; 16 mg (dach)Pt/kg IV, MKN-28 xenograft): without any death
- antitumor efficacy compared with OX, overall ([3]; MKN-28 xenograft, listed as PP): remarkably higher antitumor activity
- systemic toxicity compared with OX ([3]; MKN-28 xenograft, listed as PP): lower systemic toxicity; also recorded: low systemic toxicity
- antitumor activity ([3]; double dose of 16 mg (dach)Pt/kg IV on days 1, 5, 9, MKN-28 xenograft, listed as PP): much better activity
- body weight changes ([3]; low and high doses, during the drug injection period (days 1, 5, and 9)): nearly no body weight changes
- excretion of platinum from kidney ([4]; 12 and 24 hours postinjection): more rapidly excreted than monomeric OX
- platinum distribution/accumulation in kidney ([4]; 2 hours postinjection, same dose based on (dach)Pt content): accumulates much less in kidney; also recorded: much less and relatively homogeneous distribution; also recorded: accumulated much less in the kidney
- body weight change depending on the dose (male ICR mice; 5, 50, 300 and 2,000 mg/kg IV, 14 days): no considerable difference in body weight change
- LD50 (male ICR mice; IV in saline, ICR mice, 14 days observation): more than 2000 mg/kg
- mean diameter [5]: 55.1 nm
- clearance time relative to OX ([6]; PP (6.3 mL/h) compared with OX (116.36 mL/h)): about 18 times
- half-life of the β phase relative to OX ([6]; PP compared with OX, rats): more than twice longer
- t1/2 β ([6]; single IV 1 mg (dach)Pt/kg, male rats, listed as PP): 13.3 h
- plasma concentration course (fluorescence) ([7]; 12 to 72 hours postinjection): decrease slowly
- tumor accumulation / tumor selectivity ([7]; A549 tumor-bearing mice, EPR effect, listed as PP): high tumor selectivity
- time of maximum concentration in tumor ([7]; A549 tumor-bearing mice, postinjection): 48 h
- tumor-to-tissue ratio, maximum value ([7]; at 48 hours postinjection): 12
- time to clearance from all the major organs including the liver [8]: about 4 weeks
- critical aggregation concentration (CAC) [9]: 18.5 mg/L
- critical aggregation concentration (CAC) ([9]; unit as printed in b33): 18.5 mg/L

Compound: O=C1[O][Pt]2([NH][C@@H]3CCCC[C@H]3[NH]2)[O]C1=O [Oxaliplatin, oxaliplatin, reference compound]
- AUC ([6]; single IV 1 mg (dach)Pt/kg, male rats, listed as OX): 2,320.4 ng h/mL

From article PMC4780734 (International Journal of Nanomedicine, 2016)
